Measured values: PubChem BioAssay AID504338 (NMMLSC, 2011)
Calls of active or inactive are those of the source.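 The calls were made as follows: active = GFP response vs DMSO above 150% with enough events counted; inconclusive = fewer than 70 events counted for a yeast strain; inactive = the rest.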

Assay: yeast TOR reporter LAP4-GFP retest – cell-based, third cherry pick, flow cytometry, confirmation (AID 504338);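 also: ratio to plate DMSO wells so 100% equals DMSO level rather than 0%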
Conditions: S. cerevisiae LAP4-GFP strain, 3 h, at 10 µM, hits give high values
Outline: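 material = yeast LAP4-GFP strain | medium = synthetic complete growth medium for yeast | doses = 10 µM, one concentration | schedule = compound exposure for 3 h at 30 °C | signal = flow cytometric GFP fluorescence | read-out basis = percent of mean DMSO-control median fluorescence | control set = rapamycin 400 ng/mL as positive control, DMSO wells as reference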

GFP response vs DMSO, inactive:
CC(=O)NCCOc1cccc2cccnc12 107%
Cn1cccc1C(=O)Nc1nc(-c2ccccn2)cs1 114%
Cc1nc2c(O)cccc2cc1CO 101%
CNc1nc(N)c([N+](=O)[O-])c(Nc2cccc(Cl)c2)n1 131%
C/C(=C\C(=O)c1ccccc1)Nc1cccc(O)c1 107%
O=C(N/N=C/c1ccccc1O)c1cccc2ccccc12 110%
O=C(O)c1ccc2cccc(O)c2n1 100%
COc1ccc(NC(=O)ON=C2c3ccccc3-c3ccccc32)cc1 104%
CCCC(=O)Nn1cnc2c(c1=O)C1(CCCC1)Cc1ccccc1-2 103%
COc1ccccc1Nc1nc(NCCCN(C)C)nc(N)c1[N+](=O)[O-] 103%
CC(=O)Nn1cnc2c(c1=O)C1(CCCCC1)Cc1ccccc1-2 106%
COc1ccc(OC)c(N/C(C)=C/C(=O)c2ccccc2)c1 103%
COc1cccc(N/C=C/C(=O)c2ccc(Cl)cc2)c1 111%
Cc1cc(C)c2ccc(C(=O)O)nc2c1O 107%
CC1=CN2C(=N)/C(=C/c3ccc(C)o3)C(=O)N=C2S1 104%
Cc1ccc(Nc2cc(=O)[nH]c(=O)[nH]2)cc1C 104%
OCCN1CCN(c2ncnc3ccc(Br)cc23)CC1 104%
O=C1c2ccccc2C(=O)c2c1cccc2N(CCO)CCO 100%
COC1=C/C(=C/c2c(N)n3cc(C)sc3nc2=O)C=CC1=O 110%

GFP response vs DMSO, active:
Cc1ccc2c(Cl)cc(Cl)c(O)c2n1 193%
